Source: ChEMBL document CHEMBL4145595, “Discovery of MK-8282 as a Potent G-Protein-Coupled Receptor 119 Agonist for the Treatment of Type 2 Diabetes” (ACS Med Chem Lett, 2018)
Each block holds one compound with its values, some of them ahead of it. Calls of active or inactive are those of the source. The calls are words filed in the database; no cut-off is given here.

Assays:
Rattus norvegicus [1] = assay: Antidiabetic activity in Sprague-Dawley rat assessed as reduction in glucose excursion at 1 mg/kg, po pretreated followed by glucose challenge measured after 10 to 30 mins by OGTT; assay type: functional, organism-based
How it was run: (§1)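 Sprague-Dawley rats underwent an oral glucose tolerance test with glucose excursion measured. Sitagliptin was dosed at 1 mpk and agonist at 3 mpk, alone or co-administered.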

Mus musculus [2] = assay: Antidiabetic activity in C57Bl/6NCrl mouse assessed as increase in plasma GLP1 (7 to 36) amide levels at 3 mg/kg, po administered via gavage pretreated followed by glucose-challenge measured after 10 mins; assay type: functional, organism-based
Mus musculus [3] = assay: Antidiabetic activity in C57Bl/6NCrl mouse assessed as reduction in glucose excursion at 1 mg/kg, po administered via gavage pretreated for 30 mins followed by glucose-challenge measured 60 mins post dose by OGTT relative to control; assay type: functional; parameters: scale not given: the % may be the effect or the level left
How it was run: (§2)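 Lean C57Bl/6 mice got oral vehicle or drug 30 min before the glucose challenge. Blood glucose was monitored for 60 min after oral administration and expressed as area under the curve (glucose excursion). Doses ranged from 0.03 to 30 mpk.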

Rattus norvegicus [4] = assay: Antidiabetic activity in Sprague-Dawley rat assessed as reduction in glucose excursion at 3 mg/kg, po pretreated followed by glucose challenge measured after 10 to 30 mins by OGTT; assay type: functional, organism-based; how it was run: as §1
Mus musculus [5] = assay: Antidiabetic activity in C57Bl/6NCrl mouse assessed as reduction in glucose excursion at 0.3 mg/kg, po administered via gavage pretreated for 30 mins followed by glucose-challenge measured 60 mins post dose by OGTT relative to control; assay type: functional; parameters: scale not given: the % may be the effect or the level left; how it was run: as §2
[6] = AUC in dog at 10 mg/kg, po; settings: in vivo
Mus musculus [7] = assay: Glucose lowering effect in po dosed GPR119 deficient mouse assessed as reduction in glucose level by OGTT; assay type: functional, organism-based
Rattus norvegicus [8] = assay: Oral bioavailability in rat at 30 mg/kg; settings: in vivo
Rattus norvegicus [9] = assay: AUC in rat at 30 mg/kg, po; settings: in vivo
Mus musculus [10] = assay: Antidiabetic activity in C57Bl/6NCrl mouse assessed as reduction in glucose excursion at 1 to 30 mg/kg, po administered via gavage pretreated for 30 mins followed by glucose-challenge measured 60 mins post dose by OGTT relative to control; assay type: functional; parameters: scale not given: the % may be the effect or the level left; how it was run: as §2
[11] = Plasma clearance in monkey at 1 mg/kg, iv or 3 mg/kg, po; assay type: ADME, organism-based, Macaca mulatta; settings: rhesus monkey
How it was run: (§3)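 Monkey PK used 1 mpk IV and 3 mpk PO. Readouts were plasma clearance (mL/min/kg), Vdss (L/kg), t½ (h), oral AUC (µM·h) and bioavailability F (%).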

Mus musculus [12] = assay: Antidiabetic activity in C57Bl/6NCrl mouse assessed as increase in plasma GLP1 (7 to 36) amide levels at 1 mg/kg, po administered via gavage pretreated followed by glucose-challenge measured after 10 mins in presence of sitagliptin; assay type: functional, organism-based
Mus musculus [13] = assay: Antidiabetic activity in C57Bl/6NCrl mouse assessed as reduction in glucose excursion administered via oral gavage pretreated for 30 mins followed by glucose-challenge measured 60 mins post dose by OGTT; assay type: functional, organism-based; how it was run: as §2
Mus musculus [14] = assay: Antidiabetic activity in lepr db/db mouse assessed as reduction in glucose excursion at 10 mg/kg, po by OGTT; assay type: functional, organism-based
[15] = Volume of distribution at steady state in monkey at 1 mg/kg, iv or 3 mg/kg, po; assay type: ADME, organism-based, Macaca mulatta; settings: rhesus monkey, in vivo, read-out: Vdss; how it was run: as §3
Rattus norvegicus [16] = assay: Antidiabetic activity in Sprague-Dawley rat assessed as reduction in glucose excursion at 3 mg/kg, po pretreated followed by glucose challenge measured after 10 to 30 mins in presence of sitagliptin by OGTT; assay type: functional, organism-based; how it was run: as §1
[17] = Oral bioavailability in monkey at 3 mg/kg; assay type: ADME, organism-based, Macaca mulatta; settings: rhesus monkey, in vivo; how it was run: as §3
[18] = Plasma clearance in dog at 1 mg/kg, iv or 10 mg/kg, po
[19] = Half life in monkey at 1 mg/kg, iv or 3 mg/kg, po; assay type: ADME, organism-based, Macaca mulatta; settings: rhesus monkey, in vivo; how it was run: as §3
[20] = target: T1, Glucose-dependent insulinotropic receptor (Homo sapiens, UniProt Q8TDV5); assay: (§4) Agonist activity at human GPR119 expressed in HEK293 cells assessed as increase in cAMP level after 30 mins by LANCE assay; assay type: functional, cell-based
T1 sequence (Q8TDV5 whole entry): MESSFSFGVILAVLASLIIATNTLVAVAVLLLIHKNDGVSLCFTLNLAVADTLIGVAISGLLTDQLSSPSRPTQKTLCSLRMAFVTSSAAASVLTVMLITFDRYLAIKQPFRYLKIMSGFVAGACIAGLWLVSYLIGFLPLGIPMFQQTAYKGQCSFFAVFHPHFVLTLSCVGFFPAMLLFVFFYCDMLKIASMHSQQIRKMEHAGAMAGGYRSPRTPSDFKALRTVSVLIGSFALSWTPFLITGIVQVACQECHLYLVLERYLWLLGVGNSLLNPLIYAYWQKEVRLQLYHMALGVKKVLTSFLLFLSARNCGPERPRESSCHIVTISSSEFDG

[21] = target: T2, Glucose-dependent insulinotropic receptor (Homo sapiens) (UniProt Q8TDV5); assay: as §4; assay type: functional, cell-based
T2 sequence (whole entry): T1 sequence (Q8TDV5 whole entry)

[22] = target: T3, Glucose-dependent insulinotropic receptor (Mus musculus, UniProt Q7TQP3); assay: (§5) Agonist activity at mouse GPR119 assessed as increase in cAMP level; assay type: functional
T3 sequence (Q7TQP3 whole entry): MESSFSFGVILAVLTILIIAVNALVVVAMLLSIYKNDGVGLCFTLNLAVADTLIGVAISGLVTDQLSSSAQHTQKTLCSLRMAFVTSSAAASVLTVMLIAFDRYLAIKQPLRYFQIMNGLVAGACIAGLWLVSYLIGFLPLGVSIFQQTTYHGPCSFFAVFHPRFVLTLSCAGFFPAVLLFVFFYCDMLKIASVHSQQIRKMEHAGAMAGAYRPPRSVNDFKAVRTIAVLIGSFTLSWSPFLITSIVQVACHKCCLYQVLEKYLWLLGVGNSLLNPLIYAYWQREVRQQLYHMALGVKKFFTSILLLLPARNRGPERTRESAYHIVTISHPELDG

[23] = target: T4, Glucose-dependent insulinotropic receptor (Mus musculus) (UniProt Q7TQP3); assay: as §5; assay type: functional
T4 sequence (whole entry): T3 sequence (Q7TQP3 whole entry)

[24] = Half life in dog at 1 mg/kg, iv or 10 mg/kg, po; settings: in vivo
[25] = Volume of distribution at steady state in dog at 1 mg/kg, iv or 10 mg/kg, po; settings: in vivo, read-out: Vdss
[26] = Protein binding in rat assessed as unbound fraction at 10 uM; assay type: ADME, cell-free; settings: plasma
[27] = Volume of distribution at steady state in rat at 1 mg/kg, iv or 30 mg/kg, po; settings: in vivo, read-out: Vdss
[28] = Half life in rat at 1 mg/kg, iv or 30 mg/kg, po; settings: in vivo
Mus musculus [29] = assay: Antidiabetic activity in C57Bl/6NCrl mouse assessed as increase in plasma GLP1 (7 to 36) amide levels at 1 mg/kg, po administered via gavage pretreated followed by glucose-challenge measured after 10 mins; assay type: functional, organism-based
Mus musculus [30] = assay: Antidiabetic activity in C57Bl/6NCrl mouse assessed as reduction in glucose excursion at 0.1 mg/kg, po administered via gavage pretreated for 30 mins followed by glucose-challenge measured 60 mins post dose by OGTT relative to control; assay type: functional; parameters: scale not given: the % may be the effect or the level left; how it was run: as §2
Mus musculus [31] = assay: Antidiabetic activity in C57Bl/6NCrl mouse assessed as maximum plasma concentration required for reduction in glucose excursion at 0.3 mg/kg, po administered via gavage pretreated for 30 mins followed by glucose-challenge measured 60 mins post dose by OGTT; assay type: functional, organism-based; parameters: dose 0.3 mg/kg
How it was run: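 Lean C57Bl/6 mice were dosed orally 30 min before the glucose challenge (oGTT, glucose followed for 60 min). Plasma Cmax was taken at t = 1 h after the 0.3 mPk dose.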

[32] = AUC in monkey at 3 mg/kg, po; assay type: ADME, organism-based, Macaca mulatta; settings: rhesus monkey, in vivo; how it was run: as §3
Mus musculus [33] = assay: Antidiabetic activity in C57Bl/6NCrl mouse assessed as reduction in glucose excursion at 0.03 mg/kg, po administered via gavage pretreated for 30 mins followed by glucose-challenge measured 60 mins post dose by OGTT relative to control; assay type: functional; parameters: scale not given: the % may be the effect or the level left; how it was run: as §2
Mus musculus [34] = assay: Glucose lowering effect in C57Bl/6NCrl mouse assessed as reduction in glucose level at 3 mg/kg, po administered via gavage pretreated for 30 mins followed by glucose-challenge measured after 20 mins by OGTT relative to control; assay type: functional; parameters: scale not given: the % may be the effect or the level left
How it was run: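 Overnight-fasted mice got compound or vehicle orally at 3 to 10 mg/kg. Glucose (3 g/kg po) was given 30 min post-dose. Blood glucose was read by hand-held glucometer before dosing, before glucose and 20 min after glucose. Glucose lowering (%) = [(1 − 20 min glucose of treated / 20 min glucose of vehicle) × 100].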

Mus musculus [35] = assay: Antidiabetic activity in diet-induced obese mouse assessed as reduction in glucose excursion at 1 to 3 mg/kg, po by OGTT; assay type: functional, organism-based

SMILES: N[C@@H](CC(=O)N1CCn2c(nnc2C(F)(F)F)C1)Cc1cc(F)c(F)cc1F
Activity (Rattus norvegicus [1]): Active
Activity (Mus musculus [2]): Active

AUC [6]: 131 µM·h
F (Rattus norvegicus [8]): 35%
AUC (Rattus norvegicus [9]): 63 µM·h
clearance [11]: 3.1 mL/min/kg
Vd [15]: 2.6 L/kg
bioavailability [17]: 38%
clearance [18]: 0.77 mL/min/kg
half-life [19]: 12 h
EC50 [20]: 10 nM
%max [21]: 92%
EC50 [22]: 58 nM
%max [23]: 99%
half-life [24]: 70 h
Vd [25]: 4.4 L/kg
Fu [26]: 1%
Vd [27]: 5.8 L/kg
half-life [28]: 8.8 h
AUC [32]: 13 µM·h
SMILES: CC1(OC(=O)N2C[C@H]3COC[C@@H](C2)[C@@H]3Oc2ncnc(Nc3ccc(C#N)cc3Cl)c2F)CC1
Activity (Mus musculus [3]): 49%
Activity (Rattus norvegicus [4]): Active
Activity (Mus musculus [5]): 46%
Activity (Mus musculus [7]): inactive
Activity (Mus musculus [10]): 50%
Activity (Mus musculus [12]): Active
Activity (Mus musculus [13]): Dose-dependent effect
Activity (Mus musculus [14]): Active
Activity (Rattus norvegicus [16]): Active
Activity (Mus musculus [29]): Active
Activity (Mus musculus [30]): 23%
Cmax (Mus musculus [31]): 60 nM
Activity (Mus musculus [33]): 21%
Activity (Mus musculus [34]): 29%
Activity (Mus musculus [35]): Active
